{
  "source": "paper PMC2911241",
  "about": "(Letters in drug design & discovery, 2010)",
  "key": {"tubulin": {"test_system": "tubulin", "test": "Inhibition of [3H]colchicine binding to tubulin", "conditions": "for Colchicine binding % ±SD (inhibition of [3H]colchicine binding): tubulin, colchicine and tested compound at 1, 5 and 1 μM", "in_short": "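Purified tubulin incubated with [3H]colchicine and test compound for 10 min at 37 °C. Read-out is percent inhibition of radiolabelled colchicine binding. Combretastatin A-4 served as reference at 1 μM.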"}, "[1]": {"test_system": "human chronic myelogenous K562 leukemia cells", "test": "Cell proliferation analysis, K562 cells", "format": "cell-based", "conditions": "Homo sapiens", "in_short": "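K562 cells grown in RPMI 1640 with 10% FCS, 2 mM L-glutamine, […] and penicillin/streptomycin at 37°C, 5% CO2. DMSO stocks (1 mg/mL) diluted in medium. Cells (1×10^4/well) exposed to increasing concentrations for 24 h at 37°C, then counted electronically. IC50 is 50% growth inhibition vs untreated controls. Duplicate cultures per concentration, repeated experiments, mean ± SE.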"}, "K562 cells": {"test_system": "K562 cells", "test": "Cell cycle analysis by flow cytometry", "format": "cell-based, human", "conditions": "for Cell cycle percentage G0/G1 / Cell cycle percentage G2/M / Cell cycle percentage S: K562 cells treated at the IC50, calculated using living cells, mean ± SE; for Effect on cell cycle distribution (in words): K562 cells, each compound at the IC50 value", "in_short": "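K562 cells grown in RPMI 1640 with 10% FCS, 2 mM L-glutamine, penicillin (100 U/ml) and streptomycin (100 μg/ml) at 37 °C under 5% CO2, then exposed to test compound. Cells washed once in ice-cold PBS and resuspended at 1×10^6/mL in hypotonic propidium iodide (50 μg/mL, 0.1% sodium citrate, 0.03% NP-40) for 30 min. Single-parameter flow cytometry DNA histograms; phase percentages from living cells; hypodiploid peak scored as apoptotic.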"}, "[2]": {"test_system": "murine lymphocytic L1210 leukemia cells", "test": "Cell proliferation analysis, L1210 cells", "format": "cell-based", "conditions": "Mus musculus, L1210, 24 h, read-out: IC50 L1210", "in_short": "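Murine L1210 cells maintained at 1×10^6 cells/mL in RPMI 1640 with 10% FCS, 2 mM L-glutamine, […] and penicillin/streptomycin (37 °C, 5% CO2). DMSO stocks (1 mg/mL) diluted in medium. 1×10^4 cells/well exposed to increasing concentrations for 24 h at 37 °C; cell number/mL counted on a Coulter counter. IC50 relative to untreated controls, duplicate cultures per concentration, mean ± SE of ≥3 independent experiments.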"}, "[3]": {"conditions": "K562, 24 h, read-out: IC50 K562"}, "[4]": {"conditions": "K562, read-out: IC50 (nM) in Table 3"}},
  "note": "Like-named read-outs stand apart in the source and are kept apart here.",
  "data": [
    {"smiles": "COc1ccc2c(NC(=O)CBr)c(C(=O)c3cc(OC)c(OC)c(OC)c3)oc2c1", "note": "[Compound 3k, 2-Bromo-N-[6-methoxy-2-(3,4,5-trimethoxybenzoyl)-1-benzofuran-3-yl]acetamide]", "values": [
      {"measurement": "Colchicine binding % ±SD (inhibition of [3H]colchicine binding)", "setting": "tubulin", "result": "49±2", "unit": "%"},
      {"measurement": "IC50", "setting": "[1]; [3]", "result": "180 ± 30", "unit": "nM"},
      {"measurement": "IC50", "setting": "[1]; [4]", "result": 212, "unit": "nM"},
      {"measurement": "Cell cycle percentage G0/G1", "setting": "K562 cells", "result": "6±1", "unit": "%"},
      {"measurement": "Cell cycle percentage G2/M", "setting": "K562 cells", "result": "67±8", "unit": "%"},
      {"measurement": "Cell cycle percentage S", "setting": "K562 cells", "result": "27±4", "unit": "%"}
    ]},
    {"smiles": "COc1ccc2c(NC(=O)CI)c(C(=O)c3cc(OC)c(OC)c(OC)c3)oc2c1", "note": "[Compound 3l, 2-Iodo-N-[6-methoxy-2-(3,4,5-trimethoxybenzoyl)-1-benzofuran-3-yl]acetamide]", "values": [
      {"measurement": "Colchicine binding % ±SD (inhibition of [3H]colchicine binding)", "setting": "tubulin", "result": "54±1", "unit": "%"},
      {"measurement": "IC50", "setting": "[1]; [3]", "result": "64 ± 20", "unit": "nM"},
      {"measurement": "IC50", "setting": "[1]; [4]", "result": 115, "unit": "nM"},
      {"measurement": "Cell cycle percentage G0/G1", "setting": "K562 cells", "result": "23±3", "unit": "%"},
      {"measurement": "Cell cycle percentage G2/M", "setting": "K562 cells", "result": "21±3", "unit": "%"},
      {"measurement": "Cell cycle percentage S", "setting": "K562 cells", "result": "56±4", "unit": "%"},
      {"measurement": "Effect on cell cycle distribution (in words)", "setting": "K562 cells", "result": "caused an increase in the percentage of cells in S phase"}
    ]},
    {"smiles": "COc1cc(C(=O)c2sc3cc(C)ccc3c2NC(=O)CI)cc(OC)c1OC", "note": "[Compound 3x, 2-Iodo-N-[6-methyl-2-(3,4,5-trimethoxybenzoyl)-1-benzothien-3-yl]acetamide]", "values": [
      {"measurement": "IC50", "setting": "[1]; [3]", "result": "610 ± 10", "unit": "nM"},
      {"measurement": "IC50", "setting": "[2]", "result": "0.44 ± 0.07", "unit": "µM"}
    ]},
    {"smiles": "COc1ccc2c(NC(=O)CCl)c(C(=O)c3cc(OC)c(OC)c(OC)c3)oc2c1", "note": "[Compound 3j, 2-Chloro-N-[6-methoxy-2-(3,4,5-trimethoxybenzoyl)-1-benzofuran-3-yl]acetamide]", "values": [
      {"measurement": "Colchicine binding % ±SD (inhibition of [3H]colchicine binding)", "setting": "tubulin", "result": "47±5", "unit": "%"},
      {"measurement": "IC50", "setting": "[1]; [3]", "result": "30 ± 20", "unit": "nM"},
      {"measurement": "IC50", "setting": "[1]; [4]", "result": 400, "unit": "nM"},
      {"measurement": "Cell cycle percentage G0/G1", "setting": "K562 cells", "result": "23±4", "unit": "%"},
      {"measurement": "Cell cycle percentage G2/M", "setting": "K562 cells", "result": "33±5", "unit": "%"},
      {"measurement": "Cell cycle percentage S", "setting": "K562 cells", "result": "44±7", "unit": "%"},
      {"measurement": "Effect on cell cycle distribution (in words)", "setting": "K562 cells", "result": "caused cells to accumulate in late S phase"}
    ]},
    {"smiles": "COc1ccc2c(NC(C)=O)c(C(=O)c3cc(OC)c(OC)c(OC)c3)oc2c1", "note": "[Compound 3i, N-[6-Methoxy-2-(3,4,5-trimethoxybenzoyl)-1-benzofuran-3-yl]acetamide]", "values": [
      {"measurement": "Colchicine binding % ±SD (inhibition of [3H]colchicine binding)", "setting": "tubulin", "result": "51±7", "unit": "%"},
      {"measurement": "IC50", "setting": "[1]; [3]", "result": "27 ± 10", "unit": "nM"},
      {"measurement": "IC50", "setting": "[1]; [4]", "result": 85, "unit": "nM"},
      {"measurement": "Cell cycle percentage G0/G1", "setting": "K562 cells", "result": "27±5", "unit": "%"},
      {"measurement": "Cell cycle percentage G2/M", "setting": "K562 cells", "result": "37±6", "unit": "%"},
      {"measurement": "Cell cycle percentage S", "setting": "K562 cells", "result": "36±8", "unit": "%"}
    ]},
    {"smiles": "COc1cc(C(=O)c2sc3c(C)cccc3c2NC(=O)CCl)cc(OC)c1OC", "note": "[Compound 3z, 2-Chloro-N-[7-methyl-2-(3,4,5-trimethoxybenzoyl)-1-benzothien-3-yl]acetamide]", "values": [
      {"measurement": "IC50", "setting": "[1]; [3]", "result": "40 ± 20", "unit": "nM"},
      {"measurement": "IC50", "setting": "[2]", "result": 0.05, "unit": "µM"}
    ]},
    {"smiles": "C=C(Br)C(=O)Nc1c(C(=O)c2cc(OC)c(OC)c(OC)c2)oc2c(OC)cccc12", "note": "[Compound 5d, 2-Bromo-N-[7-methoxy-2-(3,4,5-trimethoxybenzoyl)-1-benzofuran-3-yl]acrylamide]", "values": [
      {"measurement": "IC50", "setting": "[1]; [3]", "result": "55900 ± 4600", "unit": "nM"},
      {"measurement": "IC50", "setting": "[2]", "result": "26.8 ± 3.2", "unit": "µM"}
    ]},
    {"smiles": "COc1cc(C(=O)c2oc3c(OC)cccc3c2NC(=O)CI)cc(OC)c1OC", "note": "[Compound 3p, 2-Iodo-N-[7-methoxy-2-(3,4,5-trimethoxybenzoyl)-1-benzofuran-3-yl]acetamide]", "values": [
      {"measurement": "IC50", "setting": "[1]; [3]", "result": "6960 ± 1120", "unit": "nM"},
      {"measurement": "IC50", "setting": "[2]", "result": "42.8 ± 3.77", "unit": "µM"}
    ]},
    {"smiles": "COc1cc(C(=O)c2sc3ccccc3c2NC(=O)CI)cc(OC)c1OC", "note": "[Compound 3t, 2-Iodo-N-[2-(3,4,5-trimethoxybenzoyl)-1-benzothien-3-yl]acetamide]", "values": [
      {"measurement": "IC50", "setting": "[1]; [3]", "result": "760 ± 20", "unit": "nM"},
      {"measurement": "IC50", "setting": "[2]", "result": "0.58 ± 0.09", "unit": "µM"}
    ]},
    {"smiles": "COc1ccc(/C=C\\c2cc(OC)c(OC)c(OC)c2)cc1O", "note": "[combretastatin A-4, reference compound]", "values": [
      {"measurement": "Inhibition of colchicine binding", "setting": "tubulin; combretastatin A-4 at 1 μM, generally observed", "result": "85–90%"}
    ]}
  ]
}
